In ChEMBL document CHEMBL4831543, “Design of Transmembrane Mimetic Structural Probes to Trap Different Stages of γ-Secretase-Substrate Interaction” (J Med Chem, 2021):
Calls of active or inactive are those of the source. No cut-off for these calls is given here.

Tests used:
[1] = target: Gamma-secretase; experiment: Inhibition of gamma secretase (unknown origin) expressed in HEK293 cells assessed as reduction of A-beta40 levels using C100-FLAG as substrate incubated for 2 hrs by sandwich ELISA; assay type: cell-based, Homo sapiens
[2] = target: T1, Gamma-secretase (Homo sapiens) (UniProt Q96BI3+Q9NZ42+Q8WW43+P49768+Q92542+P49810); experiment: Inhibition of TSA-Bpa-Bt labelling of gamma secretase (unknown origin) expressed in HEK293 cells at 10 uM preincubated for 1.5 hrs followed by irradiation for 30 mins by Western blot analysis; assay type: cell-based; details: time 2.0 hrs
Outline: (§1)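 Purified γ-secretase, 2 nM, preincubated 30 min at 37 °C in assay buffer (50 mM HEPES pH 7.0, 150 mM NaCl, 0.025% DOPC, 0.1% DOPE, 0.25% CHAPSO). Biotinylated photoprobe added at 1 μM, with or without 10 μM competitor, for 1.5 h at 37 °C. UV 350 nm for 30 min on ice, streptavidin pull-down, six washes. Presenilin-1 NTF detected by western blot.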

[3] = target: T1, Gamma-secretase (Homo sapiens); experiment: Inhibition of HPI-Bpa-Bt labelling of gamma secretase (unknown origin) expressed in HEK293 cells at 10 uM preincubated for 1.5 hrs followed by irradiation for 30 mins by Western blot analysis; assay type: cell-based; details: time 2.0 hrs; outline: as §1
[4] = target: T1, Gamma-secretase (Homo sapiens); experiment: Competitive inhibition of TSA 1 binding to gamma secretase (unknown origin); assay type: protein-complex assay
Outline: (§2)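 Cross-competition kinetics using the standard activity assay. Purified γ-secretase from suspension HEK293 cells, expressed from a tetracistronic vector, in detergent-lipid buffer (HEPES pH 7.0, DOPC, DOPE, CHAPSO). Varying concentrations of two inhibitors titrated against each other, with C100Flag held at 0.50 μM. Aβ40 measured by sandwich ELISA. Data plotted as reciprocal plots and fit to a two-inhibitor equation.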

[5] = target: Gamma-secretase; experiment: Noncompetitive inhibition of gamma secretase (unknown origin) expressed in HEK293 cells assessed as reduction of A-beta40 levels using varying level of C100-FLAG as substrate incubated for 2 hrs by double reciprocal plot analysis; assay type: cell-based, Homo sapiens
Outline: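 1 nM purified γ-secretase from suspension HEK293 cells (tetracistronic pMLINK) in HEPES pH 7.0, NaCl, DOPC, DOPE, 0.25% CHAPSO. Preincubated 30 min at 37 °C, then given inhibitor in DMSO (2% final) with C100Flag at 0–4.5 μM. Reaction run 2 h at 37 °C; Aβ40 read by sandwich ELISA. Ki obtained by fitting to a noncompetitive inhibition equation.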

[6] = target: T1, Gamma-secretase (Homo sapiens); experiment: Competitive inhibition of HPI 2 binding to gamma secretase (unknown origin); assay type: protein-complex assay; outline: as §2

Row | SMILES | IC50 [1] [nM] | inhibition [2] | inhibition [3] | further results
1 | CC[C@H](C)[C@H](NC(=O)[C@@H](NC(=O)[C@@H](NC(=O)C(C)(C)NC(=O)CNC(=O)[C@@H](NC(=O)OC(C)(C)C)C(C)C)C(C)C)C(C)C)C(=O)NC(C)(C)C(=O)N[C@H](C(=O)N[C@H](C(=O)NC(C)(C)C(=O)NCCCCCCCCCCCC(=O)N[C@H](C(=O)N[C@@H](Cc1ccccc1)[C@H](O)CN(Cc1ccccc1)C(=O)N[C@@H](CC(C)C)C(=O)N[C@H](C(N)=O)C(C)C)C(C)C)C(C)C)[C@@H](C)O | 0.87 |  |  | 
2 | CC[C@H](C)[C@H](NC(=O)[C@@H](NC(=O)[C@@H](NC(=O)C(C)(C)NC(=O)CNC(=O)[C@@H](NC(=O)OC(C)(C)C)C(C)C)C(C)C)C(C)C)C(=O)NC(C)(C)C(=O)N[C@@H](Cc1ccccc1)C(=O)N[C@H](C(=O)NC(C)(C)C(=O)OC)C(C)C |  | inactive | Active | inhibition [4]: inactive
3 | CC[C@H](C)[C@H](NC(=O)[C@@H](NC(=O)[C@@H](NC(=O)C(C)(C)NC(=O)CNC(=O)[C@@H](NC(=O)OC(C)(C)C)C(C)C)C(C)C)C(C)C)C(=O)NC(C)(C)C(=O)N[C@H](C(=O)N[C@H](C(=O)NC(C)(C)C(=O)NCCCCC(=O)N[C@H](C(=O)N[C@@H](Cc1ccccc1)[C@H](O)CN(Cc1ccccc1)C(=O)N[C@@H](CC(C)C)C(=O)N[C@H](C(N)=O)C(C)C)C(C)C)C(C)C)[C@@H](C)O | 3.2 |  |  | 
4 | CC[C@H](C)[C@H](NC(=O)[C@@H](NC(=O)[C@@H](NC(=O)C(C)(C)NC(=O)CNC(=O)[C@@H](NC(=O)OC(C)(C)C)C(C)C)C(C)C)C(C)C)C(=O)NC(C)(C)C(=O)N[C@H](C(=O)N[C@H](C(=O)NC(C)(C)C(=O)NCCCCCCCCCCC(=O)N[C@H](C(=O)N[C@@H](Cc1ccccc1)[C@H](O)CN(Cc1ccccc1)C(=O)N[C@@H](CC(C)C)C(=O)N[C@H](C(N)=O)C(C)C)C(C)C)C(C)C)[C@@H](C)O | 0.7 |  |  | Ki [5]: 0.65 nM
5 | CC[C@H](C)[C@H](NC(=O)[C@@H](NC(=O)[C@@H](NC(=O)C(C)(C)NC(=O)CNC(=O)[C@@H](NC(=O)OC(C)(C)C)C(C)C)C(C)C)C(C)C)C(=O)NC(C)(C)C(=O)N[C@H](C(=O)N[C@H](C(=O)NC(C)(C)C(=O)OC)C(C)C)[C@@H](C)O | 34.8 |  |  | 
6 | CC[C@H](C)[C@@H](NC(=O)[C@H](NC(=O)[C@H](NC(=O)C(C)(C)NC(=O)CNC(=O)[C@H](NC(=O)OC(C)(C)C)C(C)C)C(C)C)C(C)C)C(=O)NC(C)(C)C(=O)N[C@@H](C(=O)N[C@@H](C(=O)NC(C)(C)C(=O)NCCCCCCCCCCC(=O)N[C@H](C(=O)N[C@@H](Cc1ccccc1)[C@H](O)CN(Cc1ccccc1)C(=O)N[C@@H](CC(C)C)C(=O)N[C@H](C(N)=O)C(C)C)C(C)C)C(C)C)[C@@H](C)O |  | Active | Active | inhibition [6]: Active; inhibition [4]: Active
7 | CC[C@H](C)[C@H](NC(=O)[C@@H](NC(=O)[C@@H](NC(=O)C(C)(C)NC(=O)CNC(=O)[C@@H](NC(=O)OC(C)(C)C)C(C)C)C(C)C)C(C)C)C(=O)NC(C)(C)C(=O)N[C@H](C(=O)N[C@H](C(=O)NC(C)(C)C(=O)N[C@H](C(=O)N[C@@H](Cc1ccccc1)[C@H](O)CN(Cc1ccccc1)C(=O)N[C@@H](CC(C)C)C(=O)N[C@H](C(N)=O)C(C)C)C(C)C)C(C)C)[C@@H](C)O | 7.5 |  |  | 
8 | COC(=O)[C@@H](NC(=O)[C@H](CC(C)C)NC(=O)N(Cc1ccccc1)C[C@@H](O)[C@H](Cc1ccccc1)NC(=O)[C@@H](NC(=O)OC(C)(C)C)C(C)C)C(C)C |  | Active | inactive | inhibition [6]: inactive
9 | CC[C@H](C)[C@H](NC(=O)[C@@H](NC(=O)[C@@H](NC(=O)C(C)(C)NC(=O)CNC(=O)[C@@H](NC(=O)OC(C)(C)C)C(C)C)C(C)C)C(C)C)C(=O)NC(C)(C)C(=O)N[C@H](C(=O)N[C@H](C(=O)NC(C)(C)C(=O)NCCCCCCC(=O)N[C@H](C(=O)N[C@@H](Cc1ccccc1)[C@H](O)CN(Cc1ccccc1)C(=O)N[C@@H](CC(C)C)C(=O)N[C@H](C(N)=O)C(C)C)C(C)C)C(C)C)[C@@H](C)O | 1.5 |  |  | 
10 | CC[C@H](C)[C@H](NC(=O)[C@@H](NC(=O)[C@@H](NC(=O)C(C)(C)NC(=O)CNC(=O)[C@@H](NC(=O)OC(C)(C)C)C(C)C)C(C)C)C(C)C)C(=O)NC(C)(C)C(=O)N[C@H](C(=O)N[C@H](C(=O)NC(C)(C)C(=O)NCCC(=O)N[C@H](C(=O)N[C@@H](Cc1ccccc1)[C@H](O)CN(Cc1ccccc1)C(=O)N[C@@H](CC(C)C)C(=O)N[C@H](C(N)=O)C(C)C)C(C)C)C(C)C)[C@@H](C)O | 6 |  |  | 
11 | CC[C@H](C)[C@H](NC(=O)[C@@H](NC(=O)[C@@H](NC(=O)C(C)(C)NC(=O)CNC(=O)[C@@H](NC(=O)OC(C)(C)C)C(C)C)C(C)C)C(C)C)C(=O)NC(C)(C)C(=O)N[C@H](C(=O)N[C@H](C(=O)NC(C)(C)C(=O)NCCCCCCCCC(=O)N[C@H](C(=O)N[C@@H](Cc1ccccc1)[C@H](O)CN(Cc1ccccc1)C(=O)N[C@@H](CC(C)C)C(=O)N[C@H](C(N)=O)C(C)C)C(C)C)C(C)C)[C@@H](C)O | 1.1 |  |  | 
12 | CC[C@H](C)[C@H](NC(=O)[C@@H](NC(=O)[C@@H](NC(=O)C(C)(C)NC(=O)CNC(=O)[C@@H](NC(=O)OC(C)(C)C)C(C)C)C(C)C)C(C)C)C(=O)NC(C)(C)C(=O)N[C@@H](Cc1ccccc1)C(=O)N[C@H](C(=O)NC(C)(C)C(=O)NCC(=O)NCC(=O)NCC(=O)N[C@H](C(=O)N[C@@H](Cc1ccccc1)[C@H](O)CN(Cc1ccccc1)C(=O)N[C@@H](CC(C)C)C(=O)N[C@H](C(N)=O)C(C)C)C(C)C)C(C)C |  | Active | Active | 
13 | CC[C@H](C)C(NC(=O)[C@@H](NC(=O)C(C)(C)NC(=O)[C@@H](NC(=O)[C@H](Cc1ccccc1)NC(=O)C(C)(C)NC(=O)[C@@H](NC(=O)[C@@H](NC(=O)[C@@H](NC(=O)C(C)(C)NC(=O)CNC(=O)[C@@H](NC(=O)OC(C)(C)C)C(C)C)C(C)C)C(C)C)[C@@H](C)CC)C(C)C)C(C)C)C(=O)N[C@H](C(=O)N[C@H](C(=O)N[C@@H](Cc1ccccc1)[C@H](O)CN(Cc1ccccc1)C(=O)N[C@@H](CC(C)C)C(=O)N[C@H](C(N)=O)C(C)C)C(C)C)C(C)C (some centres not stated) | 58.9 |  |  | 
